Measurements taken from the M2OR odorant receptor database.
Residue numbers refer to the chain shown, from its start.

Columns and labels:
Conditions in all cases: stereoisomer not certain
OR10A7 (Homo sapiens) = target: T1, OR10A7 (Homo sapiens) (UniProt Q8NGE5)
T1 sequence (whole entry): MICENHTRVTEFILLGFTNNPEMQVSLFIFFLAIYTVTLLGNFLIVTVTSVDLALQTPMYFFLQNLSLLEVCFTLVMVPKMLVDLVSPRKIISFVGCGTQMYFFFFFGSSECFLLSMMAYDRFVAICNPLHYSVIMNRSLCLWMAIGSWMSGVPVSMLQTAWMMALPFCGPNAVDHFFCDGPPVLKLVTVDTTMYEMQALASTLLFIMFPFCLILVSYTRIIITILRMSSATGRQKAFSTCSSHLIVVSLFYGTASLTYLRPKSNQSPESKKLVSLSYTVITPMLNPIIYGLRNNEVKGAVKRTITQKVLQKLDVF
In short: (§1)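 Values were gathered from published papers (main text and supplementary material), with extra details requested from the original authors when needed, and checked for typos and inconsistencies. Each receptor–molecule pair is called responsive (active) if the original authors judged the measured signal statistically different from baseline, and non-responsive (inactive) otherwise. Assay methods varied by source, often transient mammalian cell-line luciferase assays. Recorded details include cell line, G-protein, co-transfected protein and tags.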

O5AN1 = test system: T2, O5AN1
T2 sequence (whole entry): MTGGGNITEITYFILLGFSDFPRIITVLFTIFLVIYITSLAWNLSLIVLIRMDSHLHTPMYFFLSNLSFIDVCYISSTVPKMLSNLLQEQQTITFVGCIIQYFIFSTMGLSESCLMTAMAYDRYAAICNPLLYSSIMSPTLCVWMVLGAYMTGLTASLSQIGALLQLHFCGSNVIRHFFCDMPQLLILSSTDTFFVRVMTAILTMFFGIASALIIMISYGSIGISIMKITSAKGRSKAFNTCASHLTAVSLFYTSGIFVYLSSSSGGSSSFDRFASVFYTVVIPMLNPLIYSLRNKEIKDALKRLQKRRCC
In short: as §1

O5AP2 A105T = test system: T3, O5AP2 A105T
T3 sequence (whole entry): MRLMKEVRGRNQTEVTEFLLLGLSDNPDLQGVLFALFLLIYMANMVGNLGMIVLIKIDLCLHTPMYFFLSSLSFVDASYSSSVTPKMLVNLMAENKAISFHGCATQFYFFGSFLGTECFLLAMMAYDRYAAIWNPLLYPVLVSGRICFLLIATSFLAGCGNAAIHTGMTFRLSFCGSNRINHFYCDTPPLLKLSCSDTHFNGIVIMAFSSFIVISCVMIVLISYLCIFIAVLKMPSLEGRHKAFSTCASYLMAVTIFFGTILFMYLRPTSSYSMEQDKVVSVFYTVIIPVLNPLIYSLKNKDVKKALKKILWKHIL
In short: as §1

O5AU1 = test system: T4, O5AU1
T4 sequence (whole entry): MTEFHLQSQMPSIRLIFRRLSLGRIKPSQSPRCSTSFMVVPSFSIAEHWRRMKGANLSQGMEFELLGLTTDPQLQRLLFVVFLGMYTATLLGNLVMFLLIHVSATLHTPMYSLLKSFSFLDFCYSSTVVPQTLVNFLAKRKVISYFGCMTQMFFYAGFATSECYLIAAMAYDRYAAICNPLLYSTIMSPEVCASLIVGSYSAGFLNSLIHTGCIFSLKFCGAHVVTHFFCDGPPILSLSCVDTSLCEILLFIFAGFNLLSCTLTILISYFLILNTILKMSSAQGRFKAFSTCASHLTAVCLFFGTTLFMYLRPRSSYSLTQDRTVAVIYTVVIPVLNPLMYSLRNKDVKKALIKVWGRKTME
In short: as §1

O5H14 = test system: T5, O5H14
T5 sequence (whole entry): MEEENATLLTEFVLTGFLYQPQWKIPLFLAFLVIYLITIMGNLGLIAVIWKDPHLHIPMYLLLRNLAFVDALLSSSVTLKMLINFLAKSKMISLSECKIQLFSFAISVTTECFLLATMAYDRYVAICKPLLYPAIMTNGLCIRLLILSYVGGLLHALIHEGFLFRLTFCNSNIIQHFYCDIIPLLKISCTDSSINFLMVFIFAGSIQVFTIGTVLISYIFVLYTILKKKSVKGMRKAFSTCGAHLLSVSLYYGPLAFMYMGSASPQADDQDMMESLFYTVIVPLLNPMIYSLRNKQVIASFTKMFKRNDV
In short: as §1

O5H15 V108I S148T T167S = test system: T6, O5H15 V108I S148T T167S
T6 sequence (whole entry): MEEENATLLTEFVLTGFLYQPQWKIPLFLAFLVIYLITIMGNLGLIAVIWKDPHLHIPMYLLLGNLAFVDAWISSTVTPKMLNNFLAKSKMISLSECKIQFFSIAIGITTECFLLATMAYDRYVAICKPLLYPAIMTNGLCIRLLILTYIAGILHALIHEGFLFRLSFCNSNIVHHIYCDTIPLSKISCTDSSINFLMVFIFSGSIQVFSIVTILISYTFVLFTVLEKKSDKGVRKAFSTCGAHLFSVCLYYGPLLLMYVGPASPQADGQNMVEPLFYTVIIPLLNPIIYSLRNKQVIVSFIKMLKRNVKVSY
In short: as §1

O6C65 T222A = test system: T7, O6C65 T222A
T7 sequence (whole entry): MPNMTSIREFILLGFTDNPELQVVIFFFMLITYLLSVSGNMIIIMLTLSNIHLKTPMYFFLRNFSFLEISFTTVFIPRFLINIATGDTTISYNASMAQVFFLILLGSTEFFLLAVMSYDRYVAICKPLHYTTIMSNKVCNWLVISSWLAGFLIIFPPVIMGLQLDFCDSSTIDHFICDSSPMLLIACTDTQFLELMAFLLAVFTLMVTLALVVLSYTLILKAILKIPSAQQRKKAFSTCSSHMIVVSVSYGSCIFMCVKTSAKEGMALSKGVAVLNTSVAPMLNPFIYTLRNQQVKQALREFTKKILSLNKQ
In short: as §1

O6C70 L181P = test system: T8, O6C70 L181P
T8 sequence (whole entry): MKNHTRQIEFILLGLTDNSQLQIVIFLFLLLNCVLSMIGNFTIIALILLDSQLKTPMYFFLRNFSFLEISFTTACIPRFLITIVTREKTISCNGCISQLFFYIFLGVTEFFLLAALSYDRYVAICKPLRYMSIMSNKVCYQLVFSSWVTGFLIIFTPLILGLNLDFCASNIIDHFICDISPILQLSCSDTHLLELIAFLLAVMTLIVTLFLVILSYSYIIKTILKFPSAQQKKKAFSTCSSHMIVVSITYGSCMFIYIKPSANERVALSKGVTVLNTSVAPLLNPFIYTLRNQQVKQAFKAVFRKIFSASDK
In short: as §1

O7E24 S193F P242S = test system: T9, O7E24 S193F P242S
T9 sequence (whole entry): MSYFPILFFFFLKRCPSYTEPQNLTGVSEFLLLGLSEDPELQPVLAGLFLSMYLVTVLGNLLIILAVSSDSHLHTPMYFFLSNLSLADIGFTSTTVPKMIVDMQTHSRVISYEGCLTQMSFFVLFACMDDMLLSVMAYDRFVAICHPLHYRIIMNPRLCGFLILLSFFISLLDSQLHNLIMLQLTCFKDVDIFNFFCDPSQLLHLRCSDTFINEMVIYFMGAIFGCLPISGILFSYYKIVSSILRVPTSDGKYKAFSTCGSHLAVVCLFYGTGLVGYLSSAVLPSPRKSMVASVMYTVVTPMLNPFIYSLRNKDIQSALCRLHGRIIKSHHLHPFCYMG
In short: as §1

O7E24 = test system: T10, O7E24
T10 sequence (whole entry): T9 sequence (whole entry) with F193S
In short: as §1

OR10A2 (Homo sapiens) = target: T11, OR10A2 (Homo sapiens) (UniProt Q9H208)
T11 sequence (whole entry): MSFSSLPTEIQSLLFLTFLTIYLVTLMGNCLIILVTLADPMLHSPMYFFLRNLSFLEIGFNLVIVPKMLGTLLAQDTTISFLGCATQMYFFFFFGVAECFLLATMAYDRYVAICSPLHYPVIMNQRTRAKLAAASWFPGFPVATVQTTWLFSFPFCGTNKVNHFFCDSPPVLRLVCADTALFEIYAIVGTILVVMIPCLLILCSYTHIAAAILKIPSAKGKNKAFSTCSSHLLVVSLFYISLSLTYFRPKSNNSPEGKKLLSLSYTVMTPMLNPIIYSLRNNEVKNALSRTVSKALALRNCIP
In short: as §1

OR10A3 (Homo sapiens) = target: T12, OR10A3 (Homo sapiens) (UniProt P58181)
T12 sequence (whole entry): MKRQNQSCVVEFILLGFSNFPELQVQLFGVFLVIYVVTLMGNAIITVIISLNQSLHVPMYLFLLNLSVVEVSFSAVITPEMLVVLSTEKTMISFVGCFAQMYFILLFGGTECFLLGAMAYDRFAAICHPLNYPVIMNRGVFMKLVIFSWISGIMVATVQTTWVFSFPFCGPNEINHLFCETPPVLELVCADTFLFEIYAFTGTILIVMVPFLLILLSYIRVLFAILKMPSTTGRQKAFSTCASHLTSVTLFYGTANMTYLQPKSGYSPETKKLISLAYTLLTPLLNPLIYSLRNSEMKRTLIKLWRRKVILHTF
In short: as §1

OR10A4 (Homo sapiens) = target: T13, OR10A4 (Homo sapiens) (UniProt Q9H209)
T13 sequence (whole entry): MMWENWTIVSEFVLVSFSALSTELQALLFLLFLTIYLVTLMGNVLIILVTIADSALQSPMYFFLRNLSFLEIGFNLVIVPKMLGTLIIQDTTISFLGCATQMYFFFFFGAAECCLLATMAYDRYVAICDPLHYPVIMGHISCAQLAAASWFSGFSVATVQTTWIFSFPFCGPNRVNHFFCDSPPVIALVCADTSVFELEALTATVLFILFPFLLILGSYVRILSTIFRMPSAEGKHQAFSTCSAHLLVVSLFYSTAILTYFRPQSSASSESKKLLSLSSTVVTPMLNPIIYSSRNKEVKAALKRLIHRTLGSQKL
In short: as §1

OR10A5 (Homo sapiens) = target: T14, OR10A5 (Homo sapiens) (UniProt Q9H207)
T14 sequence (whole entry): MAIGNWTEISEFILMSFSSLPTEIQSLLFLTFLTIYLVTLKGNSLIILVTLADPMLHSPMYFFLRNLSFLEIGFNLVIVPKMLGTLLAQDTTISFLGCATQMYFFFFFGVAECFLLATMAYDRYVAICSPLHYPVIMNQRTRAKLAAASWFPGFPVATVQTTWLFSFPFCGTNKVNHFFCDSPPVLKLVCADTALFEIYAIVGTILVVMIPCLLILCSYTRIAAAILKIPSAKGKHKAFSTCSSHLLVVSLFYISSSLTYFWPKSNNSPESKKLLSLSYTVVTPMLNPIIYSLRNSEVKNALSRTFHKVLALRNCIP
In short: as §1

OR10A6 (Homo sapiens) = target: T15, OR10A6 (Homo sapiens) (UniProt Q8NH74)
T15 sequence (whole entry): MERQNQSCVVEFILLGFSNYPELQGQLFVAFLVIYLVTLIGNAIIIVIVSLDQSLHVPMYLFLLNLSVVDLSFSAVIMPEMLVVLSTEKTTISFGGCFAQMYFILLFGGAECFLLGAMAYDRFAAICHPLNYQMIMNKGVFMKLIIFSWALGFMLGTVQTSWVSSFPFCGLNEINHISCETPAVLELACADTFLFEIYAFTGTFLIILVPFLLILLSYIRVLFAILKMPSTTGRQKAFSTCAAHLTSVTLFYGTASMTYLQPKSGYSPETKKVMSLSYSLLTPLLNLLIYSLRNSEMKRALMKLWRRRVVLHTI
In short: as §1

OR10AD1 (Homo sapiens) = target: T16, OR10AD1 (Homo sapiens) (UniProt Q8NGE0)
T16 sequence (whole entry): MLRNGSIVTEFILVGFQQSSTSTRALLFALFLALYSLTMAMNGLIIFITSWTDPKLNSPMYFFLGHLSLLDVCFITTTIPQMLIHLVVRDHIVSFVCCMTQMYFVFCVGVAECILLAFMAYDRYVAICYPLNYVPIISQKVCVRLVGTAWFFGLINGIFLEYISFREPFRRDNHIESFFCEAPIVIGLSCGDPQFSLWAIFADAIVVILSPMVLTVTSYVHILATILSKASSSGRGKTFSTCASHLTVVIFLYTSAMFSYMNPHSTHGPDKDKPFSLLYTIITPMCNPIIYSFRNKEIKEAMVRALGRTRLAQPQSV
In short: as §1

OR10AG1 (Homo sapiens) = target: T17, OR10AG1 (Homo sapiens) (UniProt Q8NH19)
T17 sequence (whole entry): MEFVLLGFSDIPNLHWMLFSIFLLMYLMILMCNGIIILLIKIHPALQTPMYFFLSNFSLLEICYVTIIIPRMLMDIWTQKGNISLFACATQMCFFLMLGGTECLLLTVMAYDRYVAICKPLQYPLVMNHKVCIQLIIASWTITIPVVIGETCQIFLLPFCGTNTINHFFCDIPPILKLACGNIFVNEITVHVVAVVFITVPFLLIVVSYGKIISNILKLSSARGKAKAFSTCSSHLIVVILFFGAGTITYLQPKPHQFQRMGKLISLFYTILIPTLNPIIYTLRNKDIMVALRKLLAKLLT
In short: as §1

OR10C1 (Homo sapiens) = target: T18, OR10C1 (Homo sapiens) (UniProt Q96KK4)
T18 sequence (whole entry): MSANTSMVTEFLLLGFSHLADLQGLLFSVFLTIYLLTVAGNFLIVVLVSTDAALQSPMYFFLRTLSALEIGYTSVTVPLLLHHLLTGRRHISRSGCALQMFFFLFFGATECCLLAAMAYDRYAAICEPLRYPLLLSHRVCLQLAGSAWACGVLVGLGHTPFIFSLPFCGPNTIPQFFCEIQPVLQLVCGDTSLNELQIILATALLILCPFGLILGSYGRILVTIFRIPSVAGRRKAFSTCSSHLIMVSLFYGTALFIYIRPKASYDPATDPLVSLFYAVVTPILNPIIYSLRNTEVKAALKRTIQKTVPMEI
In short: as §1

OR10D3 (Homo sapiens) = target: T19, OR10D3 (Homo sapiens) (UniProt Q8NH80)
T19 sequence (whole entry): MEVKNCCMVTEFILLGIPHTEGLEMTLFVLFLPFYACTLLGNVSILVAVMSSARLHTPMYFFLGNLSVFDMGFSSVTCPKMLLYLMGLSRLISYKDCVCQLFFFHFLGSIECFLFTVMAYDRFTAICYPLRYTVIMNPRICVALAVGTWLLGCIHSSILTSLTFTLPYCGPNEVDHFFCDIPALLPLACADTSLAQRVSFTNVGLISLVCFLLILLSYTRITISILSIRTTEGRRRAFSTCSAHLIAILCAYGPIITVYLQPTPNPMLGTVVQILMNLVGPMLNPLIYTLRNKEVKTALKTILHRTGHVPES
In short: as §1

Measured: odorant receptor agonist call

CC(C)CS
inactive: OR10A7 (Homo sapiens)

CC1(C)CC(=O)CC(=O)C1
inactive: OR10A7 (Homo sapiens)

O=C1CCCCCCCCC1
inactive: O5AN1

CCCCCCCCCCCCCC(C)=O
inactive: O5AN1

CC1C(C)(C)C2=C(C(=O)CCC2)C1(C)C (stereo not drawn)
inactive: O5AN1

CC1=C(O)C(=O)OC1C (stereo not drawn)
not listed: O5AN1
inactive: all other assays above
